Measured values taken from ChEMBL document CHEMBL1134340, “GnRH antagonists: a new generation of long acting analogues incorporating p-ureido-phenylalanines at positions 5 and 6” (J Med Chem, 2001).
*1 amine or outer side, *2 acyl side, *3 side chain or, on linkers, in order; H or OH if unused. Where a SMILES comes first, the peptide text is derived from it. Side-chain parts run from the residue outwards. [ ]: non-standard residue; d: D form. dPhe(4-NHCONH2) = NC(=O)Nc1ccc(C[C@@H](N)C(=O)O)cc1; Phe(4-NHCONH2) = NC(=O)Nc1ccc(C[C@H](N)C(=O)O)cc1; dPhe(4-NH2) = Nc1ccc(C[C@@H](N)C(=O)O)cc1; dPhe(4-Cl) = N[C@H](Cc1ccc(Cl)cc1)C(=O)O; Phe(4-NH2) = Nc1ccc(C[C@H](N)C(=O)O)cc1; d2Nal = N[C@H](Cc1ccc2ccccc2c1)C(=O)O; Lys(iPr) = CC(C)NCCCC[C@H](N)C(=O)O; d3Pal = N[C@H](Cc1cccnc1)C(=O)O; CO = O=C([*:1])[*:2]

Tests used:
[1] = target: T1, Gonadotropin-releasing hormone receptor (Homo sapiens, UniProt P30968); assay: Competitive antagonism of GnRH-induced response in the reporter gene assay; format: functional; conditions: read-out: pA2 (converted)
T1 sequence (P30968 whole entry): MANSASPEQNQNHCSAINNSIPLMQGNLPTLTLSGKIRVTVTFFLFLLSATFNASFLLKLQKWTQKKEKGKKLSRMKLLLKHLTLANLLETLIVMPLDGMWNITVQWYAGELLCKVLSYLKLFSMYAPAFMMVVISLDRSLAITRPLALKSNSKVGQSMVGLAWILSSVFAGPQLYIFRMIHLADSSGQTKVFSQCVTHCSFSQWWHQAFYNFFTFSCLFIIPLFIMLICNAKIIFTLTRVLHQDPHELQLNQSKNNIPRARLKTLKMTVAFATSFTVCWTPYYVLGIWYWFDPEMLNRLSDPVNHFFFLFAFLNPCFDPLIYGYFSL
How it was run: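 Same HEK293 human GnRH receptor luciferase reporter cells. Seven-point GnRH curve (10 µM to 10 pM final) run in duplicate without or with four to five increasing compound concentrations (10 min preincubation, 37 °C), then 5 h and luminescence. GnRH EC50 at each level by four-parameter logistic fit, giving pA2; mean of two determinations in duplicate.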

[2] = target: T1, Gonadotropin-releasing hormone receptor; assay: Antagonism of human GnHR receptor, determined in a reporter gene assay in HEK293 cells; format: functional, cell-based
How it was run: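 HEK293 cells stably expressing cloned human GnRH receptor plus luciferase reporter under LH alpha subunit promoter, plated 24 h before assay. Compound in 1% DMSO added 10 min at 37 °C, then GnRH at 3 nM final; 5 h incubation, luciferase luminescence read. Six concentrations in duplicate; blank-subtracted cps as % of GnRH control; mean of two determinations.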

[3] = organism: Rattus norvegicus; assay: Compound was tested for inhibition of Leutenizing hormone release at 72 hours (long duration) in castrated male rat assay; format: functional; parameters: concentration or dose not given beside the values
How it was run: (§1)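 Male Sprague-Dawley rats (180-200 g), castrated under ether 10 days earlier, 5 per group. 50 µg/rat given sc in 100 µL 40 mM phosphate buffer with 0.1% BSA and 0.6% DMSO; acyline run as internal standard. Tail blood taken predose and at 24, 48, 72, 96 (sometimes 120) h; plasma LH by RIA. Duration classed by >80% LH inhibition at each time.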

[4] = organism: Rattus norvegicus; assay: Compound was tested for inhibition of Leutenizing hormone release at 48 hours (intermediate duration) in castrated male rat assay; format: functional; parameters: concentration or dose not given beside the values; how it was run: as §1
[5] = organism: Rattus norvegicus; assay: Compound was tested for inhibition of Leutenizing hormone release at 96 hours (very long duration) in castrated male rat assay; format: functional; parameters: concentration or dose not given beside the values; how it was run: as §1
[6] = organism: Rattus norvegicus; assay: Compound was tested for histamine release at a concentration of 100 ug/mL; format: functional
How it was run: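 Sprague-Dawley rat peritoneal mast cells, Percoll-purified, in heparinized balanced salt solution with albumin, pH 7.2. Cells exposed to compound or vehicle for 2 min at 37 °C. Supernatant histamine measured spectrofluorometrically after o-phthalaldehyde derivatization; pellets lysed for retained histamine. Reported as % of total histamine released, corrected for spontaneous release in vehicle.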

Structure (SMILES) | Kb [1] [nM] | IC50 [2] [nM] | Inhibition [3] [%] | Inhibition [4] [%] | Inhibition [5] [%] | HR [6] [%]
CC(=O)Nc1ccc(C[C@H](NC(=O)[C@H](CO)NC(=O)[C@@H](Cc2cccnc2)NC(=O)[C@@H](Cc2ccc(Cl)cc2)NC(=O)[C@@H](Cc2ccc3ccccc3c2)NC(C)=O)C(=O)N[C@H](Cc2ccc(NC(N)=O)cc2)C(=O)N[C@@H](CC(C)C)C(=O)N[C@@H](CCCCNC(C)C)C(=O)N2CCC[C@H]2C(=O)N[C@H](C)C(N)=O)cc1 (Ac-[d2Nal][dPhe(4-Cl)][d3Pal]S[Phe(4-NH2)](Ac)[dPhe(4-NHCONH2)]L[Lys(iPr)]P[dA]-NH2) | 0.501 | 6.1 | >80 | – | – | –
CCNC(=O)[C@@H]1CCCN1C(=O)[C@H](CCCCNC(C)C)NC(=O)[C@H](CC(C)C)NC(=O)[C@@H](Cc1ccc(CNC(N)=O)cc1)NC(=O)[C@H](Cc1ccc(NC(=O)[C@@H]2CC(=O)NC(=O)N2)cc1)NC(=O)[C@H](CO)NC(=O)[C@@H](Cc1cccnc1)NC(=O)[C@@H](Cc1ccc(Cl)cc1)NC(=O)[C@@H](Cc1ccc2ccccc2c1)NC(C)=O | – | – | – | >80 | – | –
CC(=O)Nc1ccc(C[C@@H](NC(=O)[C@H](Cc2ccc(NC(=O)[C@H]3CC(=O)NC(=O)N3)cc2)NC(=O)[C@H](CO)NC(=O)[C@@H](Cc2cccnc2)NC(=O)[C@@H](Cc2ccc(Cl)cc2)NC(=O)[C@@H](Cc2ccc3ccccc3c2)NC(C)=O)C(=O)N[C@@H](CC(C)C)C(=O)N[C@@H](CCCCNC(C)C)C(=O)N2CCC[C@H]2C(=O)N[C@H](C)C(N)=O)cc1 | 1 | 8.6 | >80 | – | – | –
CC(=O)N[C@H](Cc1ccc2ccccc2c1)C(=O)N[C@H](Cc1ccc(Cl)cc1)C(=O)N[C@H](Cc1cccnc1)C(=O)N[C@@H](CO)C(=O)N[C@@H](Cc1ccc(NC(=O)[C@@H]2CC(=O)NC(=O)N2)cc1)C(=O)N[C@H](Cc1ccc(CNC(N)=O)cc1)C(=O)N[C@@H](CC(C)C)C(=O)N[C@@H](CCCCNC(C)C)C(=O)N1CCC[C@H]1C(=O)N[C@H](C)CO | 1 | 7.8 | – | – | >80 | –
CC(=O)Nc1ccc(C[C@@H](NC(=O)[C@H](Cc2ccc(NC(=O)C(NC(N)=O)NC(N)=O)cc2)NC(=O)[C@H](CO)NC(=O)[C@@H](Cc2cccnc2)NC(=O)[C@@H](Cc2ccc(Cl)cc2)NC(=O)[C@@H](Cc2ccc3ccccc3c2)NC(C)=O)C(=O)N[C@@H](CC(C)C)C(=O)N[C@@H](CCCCNC(C)C)C(=O)N2CCC[C@H]2C(=O)N[C@H](C)C(N)=O)cc1 | – | 8.9 | – | >80 | – | –
CC(=O)N[C@H](Cc1ccc2ccccc2c1)C(=O)N[C@H](Cc1ccc(Cl)cc1)C(=O)N[C@H](Cc1cccnc1)C(=O)N[C@@H](CO)C(=O)N[C@@H](Cc1ccc(NC(=O)[C@@H]2CC(=O)NC(=O)N2)cc1)C(=O)N[C@H](Cc1ccc(NC(N)=O)cc1)C(=O)N[C@@H](CC(C)C)C(=O)N[C@@H](CCCCNC(C)C)C(=O)N1CCC[C@H]1C(=O)N[C@H](C)C(N)=O [DEGARELIX] | 0.631 | 8.8 | – | >80 | – | –
CNC(=O)Nc1ccc(C[C@H](NC(=O)[C@H](CO)NC(=O)[C@@H](Cc2cccnc2)NC(=O)[C@@H](Cc2ccc(Cl)cc2)NC(=O)[C@@H](Cc2ccc3ccccc3c2)NC(C)=O)C(=O)N[C@H](Cc2ccc(NC(=O)NC)cc2)C(=O)N[C@@H](CC(C)C)C(=O)N[C@@H](CCCCNC(C)C)C(=O)N2CCC[C@H]2C(=O)N[C@H](C)C(N)=O)cc1 (Ac-[d2Nal][dPhe(4-Cl)][d3Pal]S[Phe(4-NH2)]([CO-NHMe])[dPhe(4-NH2)]([CO-NHMe])L[Lys(iPr)]P[dA]-NH2) | – | – | – | >80 | – | –
CC(=O)Nc1ccc(C[C@@H](NC(=O)[C@H](Cc2ccc(NC(=O)[C@H]3CNC(=O)N3)cc2)NC(=O)[C@H](CO)NC(=O)[C@@H](Cc2cccnc2)NC(=O)[C@@H](Cc2ccc(Cl)cc2)NC(=O)[C@@H](Cc2ccc3ccccc3c2)NC(C)=O)C(=O)N[C@@H](CC(C)C)C(=O)N[C@@H](CCCCNC(C)C)C(=O)N2CCC[C@H]2C(=O)N[C@H](C)C(N)=O)cc1 | – | 10.8 | – | >80 | – | –
CC(=O)Nc1ccc(C[C@H](NC(=O)[C@H](CO)NC(=O)[C@@H](Cc2cccnc2)NC(=O)[C@@H](Cc2ccc(Cl)cc2)NC(=O)[C@@H](Cc2ccc3ccccc3c2)NC(C)=O)C(=O)N[C@H](Cc2ccc(CNC(N)=O)cc2)C(=O)N[C@@H](CC(C)C)C(=O)N[C@@H](CCCCNC(C)C)C(=O)N2CCC[C@H]2C(=O)N[C@H](C)C(N)=O)cc1 | – | – | – | >80 | – | –
CC(=O)N[C@H](Cc1ccc2ccccc2c1)C(=O)N[C@H](Cc1ccc(Cl)cc1)C(=O)N[C@H](Cc1cccnc1)C(=O)N[C@@H](CO)C(=O)N[C@@H](Cc1ccc(NC(=O)[C@@H]2CC(=O)NC(=O)N2)cc1)C(=O)N[C@H](Cc1ccc(NC(N)=O)cc1)C(=O)N[C@@H](CC(C)C)C(=O)N[C@@H](CCCCNC(C)C)C(=O)N1CCC[C@H]1C(=O)N[C@@H](C)CO | – | – | >80 | – | – | –
CC(=O)Nc1ccc(C[C@@H](NC(=O)[C@H](Cc2ccc(NC(=O)[C@@H]3CNC(=O)N3)cc2)NC(=O)[C@H](CO)NC(=O)[C@@H](Cc2cccnc2)NC(=O)[C@@H](Cc2ccc(Cl)cc2)NC(=O)[C@@H](Cc2ccc3ccccc3c2)NC(C)=O)C(=O)N[C@@H](CC(C)C)C(=O)N[C@@H](CCCCNC(C)C)C(=O)N2CCC[C@H]2C(=O)N[C@H](C)C(N)=O)cc1 | 0.631 | 9.1 | >80 | – | – | –
CC(=O)Nc1ccc(C[C@@H](NC(=O)[C@H](Cc2ccc(NC(N)=O)cc2)NC(=O)[C@H](CO)NC(=O)[C@@H](Cc2cccnc2)NC(=O)[C@@H](Cc2ccc(Cl)cc2)NC(=O)[C@@H](Cc2ccc3ccccc3c2)NC(C)=O)C(=O)N[C@@H](CC(C)C)C(=O)N[C@@H](CCCCNC(C)C)C(=O)N2CCC[C@H]2C(=O)N[C@H](C)C(N)=O)cc1 (Ac-[d2Nal][dPhe(4-Cl)][d3Pal]S[Phe(4-NHCONH2)][dPhe(4-NH2)](Ac)L[Lys(iPr)]P[dA]-NH2) | – | 7.2 | – | >80 | – | –
CC(=O)Nc1ccc(C[C@@H](NC(=O)[C@H](Cc2ccc(NC(=O)[C@@H]3CC(=O)NC(=O)N3)cc2)NC(=O)[C@H](CO)NC(=O)[C@@H](Cc2cccnc2)NC(=O)[C@@H](Cc2ccc(Cl)cc2)NC(=O)[C@@H](Cc2ccc3ccccc3c2)NC(C)=O)C(=O)N[C@@H](CC(C)C)C(=O)N[C@@H](CCCCNC(C)C)C(=O)N2CCC[C@H]2C(=O)N[C@H](C)C(N)=O)cc1 | 1.26 | 4.3 | – | – | >80 | 54
CC(=O)N[C@H](Cc1ccc2ccccc2c1)C(=O)N[C@H](Cc1ccc(Cl)cc1)C(=O)N[C@H](Cc1cccnc1)C(=O)N[C@@H](CO)C(=O)N[C@@H](Cc1ccc(NC(=O)[C@@H]2CC(=O)NC(=O)N2)cc1)C(=O)N[C@H](Cc1ccc(NC(N)=O)cc1)C(=O)N[C@@H](CC(C)C)C(=O)N[C@@H](CCCCNC(C)C)C(=O)N1CCC[C@H]1C(=O)N[C@H](C)CO | – | – | – | – | >80 | –
CC(=O)N[C@H](Cc1ccc2ccccc2c1)C(=O)N[C@H](Cc1ccc(Cl)cc1)C(=O)N[C@H](Cc1cccnc1)C(=O)N[C@@H](CO)C(=O)N[C@@H](Cc1ccc(NC(=O)[C@@H]2CC(=O)NC(=O)N2)cc1)C(=O)N[C@H](Cc1ccc(CNC(N)=O)cc1)C(=O)N[C@@H](CC(C)C)C(=O)N[C@@H](CCCCNC(C)C)C(=O)N1CCC[C@H]1C(=O)N[C@@H](C)CO | 0.631 | 5.5 | – | – | >80 | –
CC(=O)Nc1ccc(C[C@@H](NC(=O)[C@H](Cc2ccc(NC(=O)C[C@@H]3NC(=O)NC3=O)cc2)NC(=O)[C@H](CO)NC(=O)[C@@H](Cc2cccnc2)NC(=O)[C@@H](Cc2ccc(Cl)cc2)NC(=O)[C@@H](Cc2ccc3ccccc3c2)NC(C)=O)C(=O)N[C@@H](CC(C)C)C(=O)N[C@@H](CCCCNC(C)C)C(=O)N2CCC[C@H]2C(=O)N[C@H](C)C(N)=O)cc1 | – | 8.1 | – | >80 | – | –
